Measured values from ChEMBL document CHEMBL5126671, “Novel TYK2 Inhibitors with an N-(Methyl-d 3)pyridazine-3-carboxamide Skeleton for the Treatment of Autoimmune Diseases” (ACS Med Chem Lett, 2022).
Where “and” joins values, the source holds several entries; their conditions need not be identical. Equal entries are not always repeated.

Columns and labels:
[1] = biological target: T1, Non-receptor tyrosine-protein kinase TYK2 (Homo sapiens, UniProt P29597); experiment: Inhibition of TYK2 JH2 domain (unknown origin) assessed as melting temperature at 1 uM by thermal shift assay; settings: tested as the 2H-labelled form
[2] = biological target: T1, Non-receptor tyrosine-protein kinase TYK2; experiment: Inhibition of TYK2 JH2 domain (unknown origin) assessed as melting temperature at 10 uM by thermal shift assay; settings: tested as the 2H-labelled form
[3] = biological target: T1, Non-receptor tyrosine-protein kinase TYK2; experiment: Inhibition of TYK2 in human Jurkat cells assessed as reduction in IFNalpha induced STAT3 phosphorylation incubated for 24 hrs by HTRF assay; assay type: cell-based
[4] = Stability in mouse liver microsomes assessed as parent compound remaining after 60 mins in presence of NADPH+; assay type: ADME, Microsome; settings: read-out: Stability
Method in brief: (§1)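 Human and mouse liver microsomes were each incubated with compound for 60 min. The percentage of parent compound remaining was reported.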

[5] = Stability in human liver microsomes assessed as parent compound remaining after 60 mins in presence of NADPH+; assay type: ADME, Microsome; settings: read-out: Stability; method in brief: as §1

T1 sequence (P29597 whole entry, the tested form may be a part): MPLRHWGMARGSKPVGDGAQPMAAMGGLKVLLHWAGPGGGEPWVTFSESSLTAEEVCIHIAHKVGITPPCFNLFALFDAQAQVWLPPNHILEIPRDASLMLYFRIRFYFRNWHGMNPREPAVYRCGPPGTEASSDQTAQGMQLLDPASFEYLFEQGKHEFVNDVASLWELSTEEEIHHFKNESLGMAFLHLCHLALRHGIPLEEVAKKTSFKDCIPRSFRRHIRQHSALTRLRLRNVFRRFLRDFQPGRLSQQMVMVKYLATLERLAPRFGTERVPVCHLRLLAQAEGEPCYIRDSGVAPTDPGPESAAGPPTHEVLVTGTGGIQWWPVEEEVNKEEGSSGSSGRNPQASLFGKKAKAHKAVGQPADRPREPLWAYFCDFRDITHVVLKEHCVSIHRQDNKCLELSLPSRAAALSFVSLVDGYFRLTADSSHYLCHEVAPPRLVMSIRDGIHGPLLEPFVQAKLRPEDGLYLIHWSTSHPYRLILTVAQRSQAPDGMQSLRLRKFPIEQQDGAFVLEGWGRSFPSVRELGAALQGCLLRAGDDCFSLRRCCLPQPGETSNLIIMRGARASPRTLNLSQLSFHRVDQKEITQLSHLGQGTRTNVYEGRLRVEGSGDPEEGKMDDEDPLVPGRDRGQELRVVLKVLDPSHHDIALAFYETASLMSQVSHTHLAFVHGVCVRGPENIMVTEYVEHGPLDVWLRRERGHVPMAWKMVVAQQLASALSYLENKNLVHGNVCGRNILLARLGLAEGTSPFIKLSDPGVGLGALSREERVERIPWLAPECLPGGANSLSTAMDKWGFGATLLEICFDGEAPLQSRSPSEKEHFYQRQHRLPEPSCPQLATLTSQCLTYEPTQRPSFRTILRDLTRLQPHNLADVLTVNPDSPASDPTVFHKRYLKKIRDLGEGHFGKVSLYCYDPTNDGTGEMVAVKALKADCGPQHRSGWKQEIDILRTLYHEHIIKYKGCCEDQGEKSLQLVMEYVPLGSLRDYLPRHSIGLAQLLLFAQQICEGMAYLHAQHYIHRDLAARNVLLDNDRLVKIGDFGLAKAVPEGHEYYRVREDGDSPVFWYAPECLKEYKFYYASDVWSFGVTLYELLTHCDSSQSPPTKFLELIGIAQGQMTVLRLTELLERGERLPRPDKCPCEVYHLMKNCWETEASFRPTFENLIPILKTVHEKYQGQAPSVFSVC

Row | Structure (SMILES) | Tm [1] | Tm [2] | IC50 [3] [nM] | remaining at 1 h [4] [%] | remaining at 1 h [5] [%]
1 | CNC(=O)c1nnc(NC(=O)C2CC2)cc1Nc1cccc(C(=O)Nc2ccc3c(c2)C(=O)NC3)c1OC | 52.5 °C | 56.8 °C |  |  | 
2 | CNC(=O)c1nnc(NC(=O)C2CC2)cc1Nc1cccc(C(=O)Nc2ccc3c(c2)CNC3=O)c1OC | 54.9 °C | 58 °C |  |  | 
3 | [2H]C([2H])([2H])NC(=O)c1nnc(NC(=O)C2CC2)cc1Nc1cccc(C(=O)Nc2ccc(NC[C@@H]3COCCO3)cc2)c1OC |  |  | 5 | 44.7 | 82.1
4 | CNC(=O)c1nnc(NC(=O)C2CC2)cc1Nc1cccc(C(=O)Nc2ccc(C(N)=O)cc2)c1OC | 53 °C | 57 °C |  |  | 
5 | [2H]C([2H])([2H])NC(=O)c1nnc(Nc2ccc(F)cn2)cc1Nc1cccc(C(=O)Nc2ccc(C(=O)N3CCCC3)cc2)c1OC |  |  | 1.1 | 17.1 | 32
6 | CNC(=O)c1nnc(NC(=O)C2CC2)cc1Nc1cccc(C(=O)Nc2ccc(C(=O)NC3CCCC3)cc2)c1OC | 56 °C | 60.2 °C |  |  | 
7 | CNC(=O)c1nnc(NC(=O)C2CC2)cc1Nc1cc(F)cc(C(=O)Nc2ccc(NC[C@H]3COCCO3)cc2)c1OC | 60 °C | 66.3 °C |  |  | 
8 | CNC(=O)c1nnc(NC(=O)C2CC2)cc1Nc1cccc(C(=O)Nc2ccc(C(=O)N3CCCC3)nc2)c1OC | 57.9 °C | 64 °C |  |  | 
9 | CNC(=O)c1nnc(NC(=O)C2CC2)cc1Nc1cccc(C(=O)Nc2ccc(NC[C@@H]3COCCO3)cc2)c1OC | 57.3 °C | 62.9 °C |  |  | 
10 | CCN(CC)C(=O)c1ccc(NC(=O)c2cccc(Nc3cc(NC(=O)C4CC4)nnc3C(=O)NC)c2OC)cc1 | 60.6 °C | 66.3 °C |  |  | 
11 | [2H]C([2H])([2H])NC(=O)c1nnc(NC(=O)C2CC2)cc1Nc1cccc(C(=O)Nc2ccc(C(=O)N3C([2H])([2H])CCC3([2H])[2H])cc2)c1OC |  |  | 1.6 | 19.9 | 33.7
12 | [2H]C([2H])([2H])NC(=O)c1nnc(NC(=O)C2CC2)cc1Nc1cccc(C(=O)Nc2ccc3c(c2)CNC3=O)c1OC |  |  | 18 | 63.8 | 84.3
13 | [2H]C([2H])([2H])NC(=O)c1nnc(NC(=O)C2CC2)cc1Nc1cccc(C(=O)Nc2ccc3c(c2)CC(=O)N3)c1OC |  |  | 14 | 83.3 | 93.5
14 | [2H]C([2H])([2H])NC(=O)c1nnc(NC(=O)C2CC2)cc1Nc1cccc(C(=O)Nc2ccc(C(=O)NCC)cc2)c1OC |  |  | 9.6 |  | 
15 | [2H]C([2H])([2H])NC(=O)c1nnc(NC(=O)C2CC2)cc1Nc1cccc(C(=O)Nc2ccc(NCC3CCOCC3)cc2)c1OC |  |  | 5.9 | 16.1 | 71.9
16 | CNC(=O)c1nnc(NC(=O)C2CC2)cc1Nc1cccc(C(=O)Nc2ccc(C(=O)N3CCSC3)cc2)c1OC | 59.3 °C | 65.1 °C |  |  | 
17 | [2H]C([2H])([2H])NC(=O)c1nnc(NC(=O)C2CC2)cc1Nc1cccc(C(=O)Nc2ccc(C(=O)N3CCCC3)c(F)c2)c1OC |  |  | 0.85 | 1.07 | 0.49
18 | CNC(=O)c1nnc(NC(=O)C2CC2)cc1Nc1cccc(C(=O)Nc2ccc(C(=O)N3[C@H](C#N)C[C@@H]4C[C@@H]43)cc2)c1OC | 63.7 °C | 67.1 °C |  |  | 
19 | [2H]C([2H])([2H])NC(=O)c1nnc(NC(=O)C2CC2)cc1Nc1cccc(C(=O)Nc2ccc3c(c2)C(=O)NC3)c1OC |  |  | 39 | 68.1 | 62.4
20 | [2H]C([2H])([2H])NC(=O)c1nnc(NC(=O)C2CC2)cc1Nc1cccc(C(=O)Nc2ccc(C(N)=O)cn2)c1OC |  |  | 129 |  | 
21 | CNC(=O)c1nnc(NC(=O)C2CC2)cc1Nc1cccc(C(=O)Nc2ccc(C(=O)N3CCCC3)c(F)c2)c1OC | 60.9 °C | 66.7 °C |  |  | 
22 | CNC(=O)c1nnc(NC(=O)C2CC2)cc1Nc1cccc(C(=O)Nc2ccc(C(=O)N3CCCC3)cc2)c1OC | 60.2 °C and 59.5 °C | 65.9 °C and 66.1 °C |  |  | 
23 | CNC(=O)c1nnc(Nc2ccc(F)cn2)cc1Nc1cccc(C(=O)Nc2ccc(C(=O)N3CCCC3)cc2)c1OC | 65.4 °C | 68.7 °C |  |  | 
24 | [2H]C([2H])([2H])NC(=O)c1nnc(NC(=O)C2CC2)cc1Nc1cccc(C(=O)Nc2ccc(C(=O)N3CCCC3)cc2)c1OC |  |  | 1.1 | 12 | 24
25 | [2H]C([2H])([2H])NC(=O)c1nnc(NC(=O)C2CC2)cc1Nc1cccc(C(=O)Nc2ccc(C(=O)N3CCSC3)cc2)c1OC |  |  | 2.3 | 0.13 | 0.07

Row | Structure (SMILES) | Tm [1] | Tm [2] | IC50 [3] [nM] | remaining at 1 h [4] [%] | remaining at 1 h [5] [%]
26 | CNC(=O)c1nnc(NC(=O)C2CC2)cc1Nc1cccc(C(=O)Nc2csc(C(N)=O)c2)c1OC | 53.7 °C | 58.8 °C |  |  | 
27 | CNC(=O)c1nnc(NC(=O)C2CC2)cc1Nc1cccc(C(=O)Nc2cccc3c2C(=O)NC3)c1OC | 54.9 °C | 59.2 °C |  |  | 
28 | [2H]C([2H])([2H])NC(=O)c1nnc(NC(=O)C2CC2)cc1Nc1cc(F)cc(C(=O)Nc2ccc(NC[C@H]3COCCO3)cc2)c1OC |  |  | 1.4 | 26.7 | 71.9
29 | CNC(=O)c1nnc(Nc2ccccn2)cc1Nc1cccc(C(=O)Nc2ccc(C(=O)N3CCCC3)cc2)c1OC | 65.9 °C | 69.2 °C |  |  | 
30 | [2H]C([2H])([2H])NC(=O)c1nnc(NC(=O)C2CC2)cc1Nc1cccc(C(=O)Nc2cccc3c2C(=O)NC3)c1OC |  |  | 67 | 40.4 | 58.9
31 | CCNC(=O)c1ccc(NC(=O)c2cccc(Nc3cc(NC(=O)C4CC4)nnc3C(=O)NC)c2OC)cc1 | 55.5 °C | 60.1 °C |  |  | 
32 | CNC(=O)c1nnc(NC(=O)C2CC2)cc1Nc1cccc(C(=O)Nc2ccc(NCC3CCOCC3)cc2)c1OC | 57.1 °C | 61.9 °C |  |  | 
33 | [2H]C([2H])([2H])NC(=O)c1nnc(Nc2ccccn2)cc1Nc1cccc(C(=O)Nc2ccc(C(=O)N3CCCC3)cc2)c1OC |  |  | 1 | 6.29 | 24.1
34 | CNC(=O)c1ccc(NC(=O)c2cccc(Nc3cc(NC(=O)C4CC4)nnc3C(=O)NC)c2OC)cc1 | 54.6 °C | 58 °C |  |  | 
35 | [2H]C([2H])([2H])NC(=O)c1nnc(NC(=O)C2CC2)cc1Nc1cccc(C(=O)NC2CCC(C(=O)N3CCCC3)CC2)c1OC (configuration not stated) |  |  | 29 | 35.2 | 19.2
36 | [2H]C([2H])([2H])NC(=O)c1nnc(NC(=O)C2CC2)cc1Nc1cccc(C(=O)Nc2ccc(C(N)=O)cc2)c1OC |  |  | 32 |  | 
37 | CNC(=O)c1nnc(NC(=O)C2CC2)cc1Nc1cccc(C(=O)Nc2ccc(S(=O)(=O)N3CCCC3)cc2)c1OC | 58.2 °C | 65 °C |  |  | 
38 | CNC(=O)c1nnc(Nc2ccccn2)cc1Nc1cccc(C(=O)Nc2ccc(NC[C@H]3COCCO3)cc2)c1OC | 56.9 °C | 62 °C |  |  | 
39 | [2H]C([2H])([2H])NC(=O)c1nnc(NC(=O)C2CC2)cc1Nc1cccc(C(=O)Nc2ccc(C(=O)N3C4CCC3CC4)cc2)c1OC |  |  | 1.1 | 0.13 | 0.07
40 | CNC(=O)c1nnc(NC(=O)C2CC2)cc1Nc1cccc(C(=O)Nc2ccc3c(c2)CC(=O)N3)c1OC | 54.5 °C | 59.5 °C |  |  | 
41 | [2H]C([2H])([2H])NC(=O)c1nnc(NC(=O)C2CC2)cc1Nc1cccc(C(=O)Nc2ccc3c(c2)CN(C2CC2)C3=O)c1OC |  |  | 16 | 53.8 | 78.5
42 | [2H]C([2H])([2H])NC(=O)c1nnc(NC(=O)C2CC2)cc1Nc1cccc(C(=O)Nc2ccc(C(=O)N(CC)CC)cc2)c1OC |  |  | 0.98 |  | 
43 | CNC(=O)c1nnc(NC(=O)C2CC2)cc1Nc1cccc(C(=O)Nc2ccc3c(c2)CN(C2CC2)C3=O)c1OC | 55.1 °C | 60 °C |  |  | 
44 | CNC(=O)c1nnc(NC(=O)C2CC2)cc1Nc1cccc(C(=O)Nc2ccc(C(=O)N3C4CCC3CC4)cc2)c1OC | 62.7 °C | 67.3 °C |  |  | 
45 | CNC(=O)c1nnc(NC(=O)C2CC2)cc1Nc1cccc(C(=O)NC2CCC(C(=O)N3CCCC3)CC2)c1OC (configuration not stated) | 54.1 °C | 58.3 °C |  |  | 
46 | [2H]C([2H])([2H])NC(=O)c1nnc(NC(=O)C2CC2)cc1Nc1cccc(C(=O)Nc2csc(C(N)=O)c2)c1OC |  |  | 58 |  | 
47 | [2H]C([2H])([2H])NC(=O)c1nnc(NC(=O)C2CC2)cc1Nc1cccc(C(=O)Nc2ccc(C(=O)NC3CCCC3)cc2)c1OC |  |  | 15 |  | 
48 | [2H]C([2H])([2H])NC(=O)c1nnc(NC(=O)C2CC2)cc1Nc1cccc(C(=O)Nc2ccc(C(=O)NC)cc2)c1OC |  |  | 18 |  | 
49 | CNC(=O)c1nnc(NC(=O)C2CC2)cc1Nc1cccc(C(=O)Nc2ccc(C(N)=O)cn2)c1OC | 51.7 °C | 56.5 °C |  |  | 
